25 compounds from ChEMBL document CHEMBL4513216, “Probing the Open Global Health Chemical Diversity Library for Multistage-Active Starting Points for Next-Generation Antimalarials” (ACS Infect Dis, 2020) can be followed below.

A short description of this data set: Toxicity liver stage against HepG2, at 10uM. The format is cell-based. Set-up: test concentration 10 uM, cell line HepG2-A16-CD81EGFP. The settings on record: human, HepG2-A16-CD81EGFP cells; read-out: INHIBITION
A digest of the protocol: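 Uninfected HepG2-A16-CD81EGFP cells, 3 × 10^3 per well, 1536-well, plated on prespotted compound at 10 μM final, parasite-free screening media added to match infected plates; puromycin 10 μM positive, DMSO 0.5% negative; run in parallel with 48 h PbLuc assay at 37 °C, 5% CO2; viability by CellTiter-Glo luminescence, normalized to controls.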
On to `COc1ccc(-c2nnc([C@H]3CCN(CC4CC4)C3)o2)cc1`, for which the cytotoxicity at 10 µM was -4.6%.
In the case of `CC1=C[C@@H](CC#N)[C@H](C(C)C)C[C@H]1CC(=O)N1CCN(C)CC1` it was -4.42%; in that of `CN1C[C@H](O)C[C@H]1c1nc(-c2ccc3c(c2)OCO3)no1`, 6.88%.
As to `O=c1c2cnc(N3CCOCC3)nc2ccn1-c1ccccc1`, the cytotoxicity at 10 µM was -3.12%.
For the compound `Cn1cc(NC(=O)c2cc3c(s2)CCCC3)cn1`, the cytotoxicity at 10 µM is -2.17%.
As for `Cc1cnc(C(=O)NCC2Cc3ccccc3O2)cn1` (stereo not given), the figure is -0.71%; as for `N#Cc1cccnc1NCCc1cc(F)cc2c1OCOC2`, 19.5%.
In the case of `CS(=O)(=O)c1ccc(NC(=O)NCCC2=CCCCC2)cc1`, the cytotoxicity at 10 µM was -0.529%.
In the case of `Cc1c(C(=O)NC2=NCCS2)cnn1-c1ccc(Br)cc1` it was -0.647%.
As for `COC(=O)C1CN(CC(=O)Nc2cccc(OC)c2)c2ccccc21` (stereo not given), the cytotoxicity at 10 µM came to 11.1%.
In the case of `O=C(Nc1cnc(C2CC2)nc1)N1CCCC1` it was -14.9%.
On to `Cn1cccc(NC(=O)COc2ccc(Cl)cc2)c1=O`, for which the cytotoxicity at 10 µM was found to be 4.69%.
Regarding `COc1ccccc1OCCC(=O)NCc1ncc(C)c(OC)c1C`, the cytotoxicity at 10 µM is -3.63%.
As for `CC(C(=O)NC(C)(C)C)N1CCC(C(=O)Nc2cnccn2)CC1` (stereo not given), the figure is -1.36%.
In the case of `COc1ccccc1OCc1cc(C(=O)N2CCS(=O)(=O)CC2)n[nH]1`, the cytotoxicity at 10 µM is -2.93%.
As for `Cc1cc(C(=O)NC(C)C(=O)Nc2cc(F)ccc2C)nc(C)n1` (stereo not given), the figure is -3.71%; as for `COc1ccc(F)cc1C(=O)N1CC(c2ccncc2)C1`, -4.93%.
In the case of `COc1ccccc1OCc1cc(C(=O)N2[C@H](C)CC[C@@H]2C)n[nH]1` it was -2.01%; in that of `COc1ccccc1OCc1cc(C(=O)N2CCC(C(C)O)CC2)n[nH]1` (stereo not given), 0.127%.
For `Cc1ncsc1CCNC(=O)Cn1nc(C)n(Cc2ccccc2)c1=O`, the cytotoxicity at 10 µM stood at 7.48%.
In the case of `CC(C)c1cc(NC(=O)c2cccnc2)[nH]n1`, the cytotoxicity at 10 µM was -4.24%.
In the case of `O=C(NCc1ccccn1)C1=NN(c2ccccc2)C(=O)CN1` it was -0.855%; in that of `Cc1ccc(SCCN(C)C(=O)c2cn(C3CCC(N)CC3)nn2)cc1` (stereo not given), -8.59%; in that of `CC(C)NC(=O)CN(C)CC(=O)Nc1ccnn1C(C)C1CC1` (stereo not given), -6%.
As for `Cc1ccc2nc(CNCCCOc3ccccc3)cc(O)c2c1` [UCSF924], the figure is 5.5%.
